Experimental data from ChEMBL document CHEMBL1154366, “1,2-Diamines as inhibitors of co-activator associated arginine methyltransferase 1 (CARM1)” (Bioorg Med Chem Lett, 2009).

Tests used:
[1] = molecular target: T1, Histone-arginine methyltransferase CARM1 (Mus musculus, UniProt Q9WVG6); assay: Inhibition of N-terminal His-tagged mouse recombinant CARM1 expressed in Sf9 cells by microbeta counting
T1 sequence (Q9WVG6 whole entry): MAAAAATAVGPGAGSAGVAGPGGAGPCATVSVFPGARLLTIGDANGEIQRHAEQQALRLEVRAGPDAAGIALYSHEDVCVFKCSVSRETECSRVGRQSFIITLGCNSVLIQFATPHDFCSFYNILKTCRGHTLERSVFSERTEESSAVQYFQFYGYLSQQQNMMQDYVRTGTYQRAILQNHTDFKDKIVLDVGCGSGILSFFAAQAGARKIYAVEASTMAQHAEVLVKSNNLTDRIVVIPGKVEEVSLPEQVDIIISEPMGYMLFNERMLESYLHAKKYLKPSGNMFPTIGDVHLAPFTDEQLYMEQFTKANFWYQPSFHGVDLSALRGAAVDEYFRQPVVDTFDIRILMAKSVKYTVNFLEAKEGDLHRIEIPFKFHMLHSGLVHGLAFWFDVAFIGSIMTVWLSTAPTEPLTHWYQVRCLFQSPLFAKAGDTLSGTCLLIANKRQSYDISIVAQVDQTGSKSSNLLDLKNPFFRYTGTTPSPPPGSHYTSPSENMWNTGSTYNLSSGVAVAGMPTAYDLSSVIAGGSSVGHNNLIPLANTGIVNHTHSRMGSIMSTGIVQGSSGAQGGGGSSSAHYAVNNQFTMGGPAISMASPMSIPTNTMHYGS
Summary of the method: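 Recombinant CARM1 with histone H3 substrate, in Tris-HCl pH 9. Enzyme pre-incubated with compound for 10 min at RT. [3H]SAM (20% labelled, 0.033 mCi/ml) and H3 were added, then 15 min at 30 °C. Quenched with SAH and spotted on P30 filtermat. Washed twice with 10% TCA and once with 95% ethanol, then wax scintillant counting. Values are means of at least two experiments.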

Rattus norvegicus [2] = assay: (§1) Clearance in iv dosed rat; format: ADME, organism-based; details: in vivo
Rattus norvegicus [3] = assay: (§2) Half life in iv dosed rat; format: ADME, organism-based; details: in vivo
Rattus norvegicus [4] = assay: (§3) Volume of distribution at steady state in iv dosed rat; format: ADME, organism-based; details: in vivo
[5] = as §1; format: ADME, organism-based; details: in vivo
[6] = Bioavailability in rat; format: ADME, organism-based; details: in vivo
[7] = as §2; format: ADME, organism-based; details: in vivo
[8] = molecular target: T2, Histone-lysine N-methyltransferase SETD7 (Homo sapiens, UniProt Q8WTS6); assay: Inhibition of N-terminal His-tagged human recombinant SET7/9 expressed in Escherichia coli by microbeta counting
T2 sequence (Q8WTS6 whole entry): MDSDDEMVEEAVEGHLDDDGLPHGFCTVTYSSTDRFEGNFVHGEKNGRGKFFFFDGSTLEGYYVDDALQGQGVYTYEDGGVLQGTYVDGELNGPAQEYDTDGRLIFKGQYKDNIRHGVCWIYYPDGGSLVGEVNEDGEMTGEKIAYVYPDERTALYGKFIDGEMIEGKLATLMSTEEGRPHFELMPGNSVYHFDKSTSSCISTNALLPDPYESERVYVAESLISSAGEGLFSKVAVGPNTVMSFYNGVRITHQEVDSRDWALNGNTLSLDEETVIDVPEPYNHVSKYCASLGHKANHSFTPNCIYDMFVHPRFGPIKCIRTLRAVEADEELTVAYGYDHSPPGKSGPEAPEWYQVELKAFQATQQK
Summary of the method: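 His-tagged human SET9 made in E. coli, with histone H3 substrate, in Tris-HCl pH 9. Compound and enzyme pre-incubated for 10 min at RT. [3H]SAM (20% labelled, 0.011 mCi/ml) and H3 were added, then 45 min at 37 °C. Reaction stopped and transferred to a flashplate. Washed twice with 10% TCA, dried and counted.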

[9] = molecular target: Protein arginine N-methyltransferase 1 (Homo sapiens, UniProt Q99873); assay: Inhibition of N-terminal GST-tagged human recombinant PRMT1 expressed in Escherichia coli by microbeta counting
Summary of the method: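 GST-tagged human PRMT1 made in E. coli, with recombinant histone H4 as substrate, in Tris-HCl pH 9. Enzyme pre-incubated with compound for 10 min at RT. [3H]SAM (20% labelled, 0.033 mCi/ml) and H4 were added, then 15 min at 30 °C. Stopped with SAH and spotted onto P30 filtermat. Washed with 10% TCA and 95% ethanol, then scintillation-counted.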

[10] = as §3; format: ADME, organism-based; details: in vivo, read-out: Vdss

Chain of Protein arginine N-methyltransferase 1 (Q99873 whole entry): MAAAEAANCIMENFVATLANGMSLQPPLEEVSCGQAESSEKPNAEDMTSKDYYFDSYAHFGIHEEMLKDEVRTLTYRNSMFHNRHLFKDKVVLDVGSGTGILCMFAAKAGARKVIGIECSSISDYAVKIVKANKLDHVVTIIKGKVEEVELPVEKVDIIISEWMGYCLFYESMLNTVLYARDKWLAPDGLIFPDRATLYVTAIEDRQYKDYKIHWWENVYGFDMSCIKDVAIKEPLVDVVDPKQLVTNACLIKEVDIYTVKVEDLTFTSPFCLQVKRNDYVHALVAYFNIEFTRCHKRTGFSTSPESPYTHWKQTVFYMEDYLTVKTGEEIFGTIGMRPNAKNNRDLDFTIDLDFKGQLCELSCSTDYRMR

Structure (SMILES) | IC50 [1] | also measured
CNCCNCc1cccc(-n2nc(C(F)(F)F)cc2C(=O)NCc2cc(F)ccc2OC)c1 | 0.71 µM | –
COc1ccccc1CNC(=O)c1cc(C(F)(F)F)nn1-c1cccc(CNC(=O)[C@H](C)N)c1 | – | CL (Rattus norvegicus [2]): 1430 mL/min/kg; t1/2 (Rattus norvegicus [3]): 4.2 min; Vdss (Rattus norvegicus [4]): 33.6 L/kg
CNCCNCc1cccc(-n2nc(C(F)(F)F)cc2C(=O)NCC2CCCCC2)c1 | 3.6 µM | –
CNCCNCc1cccc(-n2nc(C(F)(F)F)cc2C(=O)NCc2ccccc2OC)c1 | 0.2 µM | clearance [5]: 20 mL/min/kg; bioavailability [6]: 4%; half-life [7]: 2.1 h; IC50 [8]: > 100 µM; IC50 [9]: > 100 µM; Vd [10]: 1.4 L/kg
COc1ccccc1CNC(=O)c1cc(C(F)(F)F)nn1-c1cccc(CNCCN(C)C)c1 | 7.9 µM | –
COc1ccccc1CNC(=O)c1cc(C(F)(F)F)nn1-c1cccc(-c2n[nH]c([C@H](C)N)n2)c1 | > 20 µM | –
CNCCNCc1cccc(-n2nc(C(F)(F)F)cc2C(=O)NCc2ccccc2C)c1 | 13.1 µM | –
COc1ccccc1CNC(=O)c1cc(C(F)(F)F)nn1-c1cccc(CNC(=S)[C@H](C)N)c1 | 4.5 µM | –
CNCCNC(=O)c1cccc(-n2nc(C(F)(F)F)cc2C(=O)NCc2ccccc2OC)c1 | > 20 µM | –
CNCCNCc1cc(-n2nc(C(F)(F)F)cc2C(=O)NCc2ccccc2OC)cc(C(F)(F)F)c1 | > 20 µM | –
CNCCNCc1cccc(-n2nc(C(F)(F)F)cc2C(=O)NCc2ccccc2)c1 | > 10 µM | –
COc1ccccc1CNC(=O)c1cc(C(F)(F)F)nn1-c1cccc(-c2noc([C@H](C)N)n2)c1 | > 20 µM | –
CNCCNCc1cccc(-n2nc(C(F)(F)F)cc2C(=O)NCc2nc3ccccc3[nH]2)c1 | 4.3 µM | –
CNCCNCc1cccc(-n2nc(C(F)(F)F)cc2C(=O)NCc2ccccc2N)c1 | > 10 µM | –
CNCCNCc1cc(-n2nc(C(F)(F)F)cc2C(=O)NCc2ccccc2OC)ccc1F | 5.6 µM | –
CNCCNCc1cccc(-n2nc(C(F)(F)F)cc2C(=O)NCc2cccc3ccccc23)c1 | 0.32 µM | clearance [5]: 38.3 mL/min/kg; bioavailability [6]: 3%; half-life [7]: 1.4 h; Vd [10]: 0.2 L/kg

Structure (SMILES) | IC50 [1] | also measured
CNCCNCc1cccc(-n2nc(C(F)(F)F)cc2C(=O)NCc2cccc3c2OCCO3)c1 | 0.71 µM | –
CNCCNCc1cccc(-n2nc(C(F)(F)F)cc2C(=O)NCCc2c[nH]c3ccccc23)c1 | 1.8 µM | –
CCNCCNCc1cccc(-n2nc(C(F)(F)F)cc2C(=O)NCc2ccccc2OC)c1 | 7.7 µM | –
COc1ccccc1CNC(=O)c1cc(C(F)(F)F)nn1-c1cccc(CNC2CCNC2)c1 (stereo unspecified) | > 20 µM | –
CNCCNCc1cccc(-n2nc(C(F)(F)F)cc2C(=O)NCc2c(OC)ccc3ccccc23)c1 | 3.35 µM | –
COc1ccccc1CNC(=O)c1cc(C(F)(F)F)nn1-c1cccc(CNCCN)c1 | 1 µM | –
CNCCNCc1cc(-n2nc(C(F)(F)F)cc2C(=O)NCc2ccccc2OC)ccc1C | 7.94 µM | –
COc1ccccc1CNC(=O)c1cc(C(F)(F)F)nn1-c1cccc(CCNC(=O)[C@H](C)N)c1 | > 20 µM | –
CNCCNCc1ccc2c(c1)n1nc(C(F)(F)F)cc1c(=O)n2Cc1ccccc1OC | > 10 µM | –
COc1ccccc1CNC(=O)c1cc(C(F)(F)F)nn1-c1cccc(CNC(=O)[C@H](C)O)c1 | > 20 µM | –
CCc1ccccc1CNC(=O)c1cc(C(F)(F)F)nn1-c1cccc(CNCCNC)c1 | 1.61 µM | –
CNCCNCc1cccc(-n2nc(C(F)(F)F)cc2-c2nnc(-c3ccccc3OC)o2)c1 | – | clearance [5]: 36.7 mL/min/kg; bioavailability [6]: 3%; half-life [7]: 1.8 h; Vd [10]: 0.6 L/kg
CNCCNC(C)c1cccc(-n2nc(C(F)(F)F)cc2C(=O)NCc2ccccc2OC)c1 (stereo unspecified) | 21 µM | –
CNCCNCc1cccc(-n2nc(C(F)(F)F)cc2C(=O)NCc2ccccc2OC(F)(F)F)c1 | 6.5 µM | –
CNCCNCc1cccc(-n2nc(C(F)(F)F)cc2C(=O)NCc2nc3ccccc3n2C)c1 | 4.7 µM | –
CCOc1ccccc1CNC(=O)c1cc(C(F)(F)F)nn1-c1cccc(CNCCNC)c1 | 0.9 µM | clearance [5]: 20 mL/min/kg; bioavailability [6]: 2%; half-life [7]: 0.5 h; Vd [10]: 0.1 L/kg
